ChEMBL document CHEMBL4033712, “Synthesis and biological evaluation of new C-12(α/β)-(N-) sulfamoyl-phenylamino-14-deoxy-andrographolide derivatives as potent anti-cancer agents” (Bioorg Med Chem Lett, 2017)

Key:
Assay type in all cases: functional
UACC-62 = experiment: Anticancer activity against human UACC62 cells assessed as cell growth at 10 uM after 48 hrs by sulforhodamine B assay relative to control; details: UACC-62, 48 h, read-out: Activity
Outline: (§1)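 NCI-60 single-dose screen: compound added at 10 µM, cultures incubated 48 h. End point by sulforhodamine B protein-binding dye. Value reported as percent growth of treated cells relative to untreated control cells.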

HL-60(TB) = experiment: Anticancer activity against human HL-60(TB) cells assessed as cell growth at 10 uM after 48 hrs by sulforhodamine B assay relative to control; details: HL-60, 48 h, read-out: Activity
Outline: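 NCI-60 human tumour panel single-dose screen: cells exposed to 10 µM compound for 48 h. Growth end point read with sulforhodamine B protein-binding dye. Expressed as percent growth of treated cells versus untreated control cells.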

EKVX = experiment: Anticancer activity against human EKVX cells assessed as cell growth at 10 uM after 48 hrs by sulforhodamine B assay relative to control; details: read-out: Activity
Outline: (§2)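 Single-dose NCI-60 panel screen: compound added at 10 µM and the culture incubated 48 h. The end point was read by protein staining with sulforhodamine B. The value is percent growth of treated cells relative to untreated control cells, reported as a mean graph across the panel.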

LOX IMVI = experiment: Anticancer activity against human LOXIMVI cells assessed as cell growth at 10 uM after 48 hrs by sulforhodamine B assay relative to control; details: read-out: Activity; outline: as §2
SF-295 = experiment: Anticancer activity against human SF295 cells assessed as cell growth at 10 uM after 48 hrs by sulforhodamine B assay relative to control; details: SF-295, 48 h, read-out: Activity; outline: as §2
RPMI-8226 = experiment: Anticancer activity against human RPMI8226 cells assessed as cell growth at 10 uM after 48 hrs by sulforhodamine B assay relative to control; details: RPMI-8226, 48 h, read-out: Activity; outline: as §2
HOP-62 = experiment: Anticancer activity against human HOP62 cells assessed as cell growth at 10 uM after 48 hrs by sulforhodamine B assay relative to control; details: HOP-62, 48 h, read-out: Activity; outline: as §2
Malme-3M = experiment: Anticancer activity against human MALME-3M cells assessed as cell growth at 10 uM after 48 hrs by sulforhodamine B assay relative to control; details: read-out: Activity; outline: as §2
HCT-116 = experiment: Anticancer activity against human HCT116 cells assessed as cell growth at 10 uM after 48 hrs by sulforhodamine B assay relative to control; details: HCT-116, 48 h, read-out: Activity; outline: as §2
A498 = experiment: Anticancer activity against human A498 cells assessed as cell growth at 10 uM after 48 hrs by sulforhodamine B assay relative to control; details: A498, 48 h, read-out: Activity; outline: as §2
KM12 = experiment: Anticancer activity against human KM12 cells assessed as cell growth at 10 uM after 48 hrs by sulforhodamine B assay relative to control; details: KM12, 48 h, read-out: Activity; outline: as §2
MOLT-4 = experiment: Anticancer activity against human MOLT4 cells assessed as cell growth at 10 uM after 48 hrs by sulforhodamine B assay relative to control; details: MOLT-4, 48 h, read-out: Activity; outline: as §2
Hs-578T [1] = experiment: Anticancer activity against human Hs 578T cells assessed as cell growth at 10 uM after 48 hrs by sulforhodamine B assay relative to control; details: read-out: Activity; outline: as §2
RXF 393 = experiment: Anticancer activity against human RXF393 cells assessed as cell growth at 10 uM after 48 hrs by sulforhodamine B assay relative to control; details: RXF 393, 48 h, read-out: Activity; outline: as §2
IGROV-1 = experiment: Anticancer activity against human IGROV1 cells assessed as cell growth at 10 uM after 48 hrs by sulforhodamine B assay relative to control; details: IGROV-1, 48 h, read-out: Activity; outline: as §2
Hs-578T [2] = experiment: Growth inhibition of human Hs 578T cells incubated for 48 hrs by sulforhodamine B assay
Outline: (§3)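 NCI-60 five-dose screen at 0.01, 0.1, 1, 10 and 100 µM, 48 h incubation, sulforhodamine B end point. GI50 (50% decrease in net growth), TGI (total growth inhibition) and LC50 (net 50% loss of initial cells) taken from log concentration versus % growth inhibition curves.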

OVCAR-4 = experiment: Anticancer activity against human OVCAR4 cells assessed as cell growth at 10 uM after 48 hrs by sulforhodamine B assay relative to control; details: OVCAR-4, 48 h, read-out: Activity; outline: as §2
M14 = experiment: Anticancer activity against human M14 cells assessed as cell growth at 10 uM after 48 hrs by sulforhodamine B assay relative to control; details: M14, 48 h, read-out: Activity; outline: as §2
A549 = experiment: Anticancer activity against human A549/ATCC cells assessed as cell growth at 10 uM after 48 hrs by sulforhodamine B assay relative to control; details: A549, 48 h, read-out: Activity; outline: as §2
OVCAR-5 = experiment: Anticancer activity against human OVCAR5 cells assessed as cell growth at 10 uM after 48 hrs by sulforhodamine B assay relative to control; details: OVCAR-5, 48 h, read-out: Activity; outline: as §2
NCI/ADR-RES = experiment: Anticancer activity against human NCI/ADR-RES cells assessed as cell growth at 10 uM after 48 hrs by sulforhodamine B assay relative to control; details: read-out: Activity; outline: as §2
NCI-H23 = experiment: Anticancer activity against human NCI-H23 cells assessed as cell growth at 10 uM after 48 hrs by sulforhodamine B assay relative to control; details: NCI-H23, 48 h, read-out: Activity; outline: as §2
NCI-H322M = experiment: Anticancer activity against human NCI-H322M cells assessed as cell growth at 10 uM after 48 hrs by sulforhodamine B assay relative to control; details: read-out: Activity; outline: as §2
SNB-75 = experiment: Anticancer activity against human SNB75 cells assessed as cell growth at 10 uM after 48 hrs by sulforhodamine B assay relative to control; details: SNB-75, 48 h, read-out: Activity; outline: as §1
HOP-92 = experiment: Growth inhibition of human HOP92 cells incubated for 48 hrs by sulforhodamine B assay; details: HOP-92, 48 h; for CC50: read-out: LC50 (the source's name); outline: as §3
BT-549 = experiment: Growth inhibition of human BT549 cells incubated for 48 hrs by sulforhodamine B assay; details: BT-549, 48 h; for CC50: read-out: LC50 (the source's name); outline: as §3
TK-10 = experiment: Anticancer activity against human TK10 cells assessed as cell growth at 10 uM after 48 hrs by sulforhodamine B assay relative to control; details: TK-10, 48 h, read-out: Activity; outline: as §1
786-0 = experiment: Anticancer activity against human 786-0 cells assessed as cell growth at 10 uM after 48 hrs by sulforhodamine B assay relative to control; details: 786-0, 48 h, read-out: Activity; outline: as §2
K562 = experiment: Anticancer activity against human K562 cells assessed as cell growth at 10 uM after 48 hrs by sulforhodamine B assay relative to control; details: K562, 48 h, read-out: Activity; outline: as §2

Row | SMILES | growth at 10 µM (UACC-62) | growth at 10 µM (HL-60(TB)) | growth at 10 µM (EKVX) | growth at 10 µM (LOX IMVI) | growth at 10 µM (SF-295) | growth at 10 µM (RPMI-8226) | growth at 10 µM (HOP-62) | growth at 10 µM (Malme-3M) | growth at 10 µM (HCT-116) | growth at 10 µM (A498) | growth at 10 µM (KM12) | growth at 10 µM (MOLT-4) | growth at 10 µM (Hs-578T [1]) | growth at 10 µM (RXF 393) | growth at 10 µM (IGROV-1) | GI50 (Hs-578T [2]) | LC50 (Hs-578T [2]) | TGI (Hs-578T [2]) | growth at 10 µM (OVCAR-4) | growth at 10 µM (M14) | other results
1 | C=C1CC[C@@H]2[C@](C)(COC(C)=O)[C@H](OC(C)=O)CC[C@@]2(C)[C@H]1CC(Nc1ccc(S(=O)(=O)Nc2ncccn2)cc1)C1=CCOC1=O (stereo not given in full) | 3.93% | -17.2% | 68.3% | -79.8% | 68% | -12.7% | 126% | -4.93% | -55% | 79% | -13.2% | -8.69% | 51.2% | -70% | 7.21% | 3.54 µM | > 100 µM | 24.4 µM | 42.7% | 4.76% | growth at 10 µM (A549): 44.7%; growth at 10 µM (OVCAR-5): -1.98%; growth at 10 µM (NCI/ADR-RES): 16.1%; growth at 10 µM (NCI-H23): 29.6%; growth at 10 µM (NCI-H322M): 50.9%; growth at 10 µM (SNB-75): 25.6%; GI50 (HOP-92): 3.1 µM; TGI (HOP-92): 8.85 µM; CC50 (HOP-92): 31.1 µM; GI50 (BT-549): 1.64 µM; TGI (BT-549): 3.39 µM; CC50 (BT-549): 7.04 µM; growth at 10 µM (TK-10): 35.1%; growth at 10 µM (786-0): -10.1%; growth at 10 µM (K562): 4.6%
2 | C=C1CC[C@@H]2[C@](C)(COC(C)=O)[C@H](OC(C)=O)CC[C@@]2(C)[C@H]1CC(Nc1ccc(S(=O)(=O)Nc2nccc(C)n2)cc1)C1=CCOC1=O (stereo not given in full) | 24.2% | -17.3% | 79.2% | -72.9% | 78.7% | -5.56% | 156% | -0.7% | -32.2% | 96.8% | 13.2% | -1.85% | 68.6% | -38.3% | 25.8% | 6.65 µM | > 100 µM | 43 µM | 32.3% | 11.2% | growth at 10 µM (A549): 63.4%; growth at 10 µM (OVCAR-5): 26.9%; growth at 10 µM (NCI/ADR-RES): 20.9%; growth at 10 µM (NCI-H23): 48.4%; growth at 10 µM (NCI-H322M): 64.8%; growth at 10 µM (SNB-75): 9.66%; GI50 (HOP-92): 6.24 µM; TGI (HOP-92): 18.9 µM; CC50 (HOP-92): 44.5 µM; GI50 (BT-549): 2.3 µM; TGI (BT-549): 5.61 µM; CC50 (BT-549): 18.7 µM; growth at 10 µM (TK-10): 83%; growth at 10 µM (786-0): 32.5%; growth at 10 µM (K562): 3.62%
